From ChEMBL document CHEMBL1131232, “New azole antifungals. 3. Synthesis and antifungal activity of 3-substituted-4(3H)-quinazolinones” (J Med Chem, 1998)
Converted amounts (≈) assume the structure as drawn.

Experiments:
[1] = In vitro for antifungal activity against 10 yeasts; format: functional
Summary of the method: (§1)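 Agar dilution on Kimmig's agar with 0.5% glycerol, using ATCC strains or clinical isolates. Drug stocks were 800 μg/mL in 50% ethanol, tested as 2-fold dilutions from 80 to 0.03 μg/mL. Inocula were 10⁵ cfu/mL. […] Geometric means took >80 as 160 and ≤0.03 as 0.03.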

[2] = In vitro antifungal activity against 6 filamentous fungi; format: functional; summary of the method: as §1
Mus musculus [3] = assay: In vivo antifungal activity against murine candidosis model after peroral administration with 0.25 mg/kg at various time intervals. (percent protection for 100% mortality with fluconazole-treated group.); format: functional; conditions: route oral
Summary of the method: (§2)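 Groups of 10 male mice were infected iv with 0.2 mL of C. albicans at 2 to 8×10^7 cfu/mL. Drug was given orally as a suspension in 1% Tween + 0.2% carboxymethylcellulose at 1, 4 and 24 h post-infection; controls got vehicle only. Survival was scored on days 3, 5, 7 and 9. Read-out was % survival on the day all untreated controls died, or on the day all mice given fluconazole at the same dose died.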

Mus musculus [4] = assay: In vivo antifungal activity against murine candidosis model after peroral administration with 0.25 mg/kg at various time intervals. (percent protection for 100% mortality with untreated group); format: functional; conditions: route oral; summary of the method: as §2
Mus musculus [5] = assay: In vivo antifungal activity against murine candidosis model after peroral administration with 2.5 mg/kg at various time intervals. (percent protection for 100% mortality with untreated group); format: functional; conditions: route oral; summary of the method: as §2
Mus musculus [6] = assay: (§3) In vivo antifungal activity against murine candidosis model after peroral administration with 2.5 mg/kg at various time intervals. (percent protection for 100% mortality with fluconazole-treated group.); format: functional; conditions: route oral; summary of the method: as §2
Candida albicans [7] = assay: as §3; format: functional; conditions: route oral; summary of the method: as §2
Candida albicans [8] = assay: In vivo antifungal activity against murine candidosis model after peroral administration with 0.5 mg/kg at various time intervals. (percent protection for 100% mortality with fluconazole-treated group.); format: functional; conditions: route oral; summary of the method: as §2
[9] = Half-life in rats after iv administration; format: ADME, organism-based; conditions: rat, in vivo
Candida albicans [10] = assay: In vivo antifungal activity against murine candidosis model after peroral administration with 0.5 mg/kg at various time intervals. (percent protection for 100% mortality with untreated group); format: functional; conditions: route oral; summary of the method: as §2
Candida albicans [11] = assay: The compound was tested in vitro for antifungal activity against Candida albicans.; format: functional; summary of the method: as §1
Mus musculus [12] = assay: The compound was tested in vivo for anti-candida activity in mice model 2(dose: 5 mg/kg, untreated group).; format: functional
Oryctolagus cuniculus [13] = assay: In vivo antifungal activity against systemic candidosis in rabbit kidney at a dose of 2.5 mg/kg, qd, po.; format: functional
Summary of the method: (§4)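 Male New Zealand rabbits, 10 per group, were infected iv with C. albicans at 1.2×10^7 cfu/kg. Oral dosing in 1% Tween 80 + 0.2% CMC began 4 h post-infection and continued qd for 6 more days; controls received vehicle. On day 7, kidney and lung homogenates in saline (1 mL/g) were plated on Sabouraud agar (37 °C, 7 days); read-out was log cfu/g wet tissue.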

Candida albicans [14] = assay: In vivo antifungal activity against murine candidosis model after peroral administration with 1 mg/kg at various time intervals. (percent protection for 100% mortality with fluconazole-treated group.); format: functional; conditions: route oral; summary of the method: as §2
Oryctolagus cuniculus [15] = assay: In vivo antifungal activity against systemic candidosis in rabbit kidney at a dose of 0.5 mg/kg, qd, po.; format: functional; summary of the method: as §4
Rattus norvegicus [16] = assay: In vivo activity against disseminated aspergillosis (liver) in immunocompromized rat model at a dose of 1 mg/kg, bid, po; format: functional
Summary of the method: (§5)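 Male Sprague–Dawley rats, 10 per group, were immunosuppressed with dexamethasone 21-acetate 1 mg/kg/day po from 4 days before iv infection. Oral dosing in 1% Tween 80 + 0.2% CMC was given 1 and 8 h post-infection, then bid for 6 more days. Vehicle controls were dosed po bid. On day 7, liver homogenate was plated on Sabouraud agar (37 °C, 7 days) and log cfu/g recorded.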

Oryctolagus cuniculus [17] = assay: In vivo antifungal activity against systemic candidosis in rabbit lung at a dose of 0.5 mg/kg, qd, po.; format: functional; summary of the method: as §4
Mus musculus [18] = assay: The compound was tested in vivo for anti-candida activity in mice model 2(dose :5 mg/kg,fluconazole-treated group); format: functional
Mus musculus [19] = assay: The compound was tested in vivo for anti-candida activity in mice model 1 (dose :0.5 mg/kg,fluconazole-treated group); format: functional
Rattus norvegicus [20] = assay: In vivo activity against disseminated aspergillosis (liver) in immunocompromized rat model at a dose of 25 mg/kg, bid, po; format: functional; summary of the method: as §5
Mus musculus [21] = assay: The compound was tested in vivo for anti-candida activity in mice model 1(dose: 0.5 mg/kg, untreated group).; format: functional
Oryctolagus cuniculus [22] = assay: In vivo antifungal activity against systemic candidosis in rabbit lung at a dose of 12.5 mg/kg, qd, po.; format: functional
Summary of the method: (§6)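 Groups of 10 male New Zealand rabbits were infected iv with C. albicans (1.2×10^7 cfu/kg). Drug was given orally as a suspension in 1% Tween 80 + 0.2% carboxymethylcellulose 4 h post-infection, then qd for 6 more days; controls got vehicle. On day 7, kidney or lung was homogenized in saline and plated on Sabouraud agar (37 °C, 7 days). Read-out was log cfu/g wet tissue.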

Oryctolagus cuniculus [23] = assay: In vivo antifungal activity against systemic candidosis in rabbit kidney at a dose of 12.5 mg/kg, qd, po.; format: functional; summary of the method: as §6
Oryctolagus cuniculus [24] = assay: In vivo antifungal activity against systemic candidosis in rabbit lung at a dose of 2.5 mg/kg, qd, po.; format: functional; summary of the method: as §4
Rattus norvegicus [25] = assay: In vivo activity against disseminated aspergillosis (liver) in immunocompromized rat model at a dose of 50 mg/kg, bid, po; format: functional; summary of the method: as §5
Rattus norvegicus [26] = assay: In vivo activity against disseminated aspergillosis (liver) in immunocompromized rat model at a dose of 5 mg/kg, bid, po; format: functional; summary of the method: as §5
Candida albicans [27] = assay: In vivo antifungal activity against murine candidosis model after peroral administration with 1 mg/kg at various time intervals. (percent protection for 100% mortality with untreated group); format: functional; conditions: route oral; summary of the method: as §2
Rattus norvegicus [28] = assay: In vivo activity against disseminated aspergillosis (liver) in immunocompromized rat model at a dose of 2 mg/kg, bid, po; format: functional
Candida albicans [29] = assay: Tested in vivo for anti-candida activity in mice model 1 (dose: 0.5 mg/kg, untreated group).; format: functional
Candida albicans [30] = assay: Tested in vivo for anti-candida activity in mice model 1 (dose:0.5 mg/kg, fluconazole-treated group); format: functional
Mus musculus [31] = assay: The compound was tested in vivo for anti-candida activity in mice model 2(dose: 1 mg/kg, untreated group).; format: functional
Mus musculus [32] = assay: The compound was tested in vivo for anti-candida activity in mice model 2(dose :1 mg/kg,fluconazole-treated group); format: functional
Mus musculus [33] = assay: The compound was tested in vivo for anti-candida activity in mice model 1(dose: 1 mg/kg,fluconazole-treated group); format: functional
Mus musculus [34] = assay: The compound was tested in vivo for anti-candida activity in mice model 1(dose: 1 mg/kg, untreated group).; format: functional

C[C@@H](n1cnc2cc(Cl)ccc2c1=O)[C@@](O)(Cn1cncn1)c1ccc(F)cc1F
MIC ([1]; read-out: MIC): > 80 µg/mL
MIC ([2]; read-out: MIC): > 80 µg/mL
Protection (Mus musculus [3]): 0%
Protection (Mus musculus [4]): 0%

C[C@@H](n1cnc2ncccc2c1=O)[C@](O)(Cn1cncn1)c1ccc(F)cc1F
Protection (Mus musculus [5]): 0%
MIC ([1]; read-out: MIC): 43 µg/mL (≈ 108 µM)
MIC ([2]; read-out: MIC): > 80 µg/mL
Protection (Mus musculus [6]): 0%

C[C@@H](n1cnc2cc(Cl)ccc2c1=O)[C@](O)(Cn1cncn1)c1ccc(Cl)cc1Cl
Protection (Mus musculus [5]): 80%
MIC ([1]; read-out: MIC): 0.2 µg/mL (≈ 0.43 µM)
MIC ([2]; read-out: MIC): 1.6 µg/mL (≈ 3.44 µM)
Protection (Candida albicans [7]): 0%

C[C@@H](n1cnc2cc(I)ccc2c1=O)[C@](O)(Cn1cncn1)c1ccc(F)cc1F
Protection (Candida albicans [8]): 0%
half-life [9]: > 48 h
MIC ([1]; read-out: MIC): 0.3 µg/mL (≈ 0.573 µM)
MIC ([2]; read-out: MIC): 0.9 µg/mL (≈ 1.72 µM)
Protection (Candida albicans [10]): 100%
MIC (Candida albicans [11]): < 0.03 µg/mL

C[C@H](n1cnc2cc(Cl)ccc2c1=O)[C@](O)(Cn1cncn1)c1ccc(F)cc1F
MIC ([1]; read-out: MIC): 7.4 µg/mL (≈ 17.1 µM)
MIC ([2]; read-out: MIC): 65 µg/mL (≈ 151 µM)
Protection (Mus musculus [3]): 0%
Protection (Mus musculus [4]): 0%

C[C@@H](n1cnc2cc(Cl)ccc2c1=O)[C@](O)(Cn1cncn1)c1ccc(F)cc1F (stereo in doubt; 20) [ALBACONAZOLE]
Protection (Mus musculus [12]): 90%
Log cfu/g (Oryctolagus cuniculus [13]): 0.3
Protection (Candida albicans [14]): 0%
half-life [9]: 2.9 h
Log cfu/g (Oryctolagus cuniculus [15]): 0.68
Log cfu/g (Rattus norvegicus [16]): 1.59
Log cfu/g (Oryctolagus cuniculus [17]): 0.39
MIC [1]: 0.3 µg/mL (≈ 0.695 µM)
Protection (Mus musculus [18]): 0%
Protection (Mus musculus [19]): 0%
MIC [2]: 0.7 µg/mL (≈ 1.62 µM)
Log cfu/g (Rattus norvegicus [20]): 0.48
Protection (Mus musculus [21]): 0%
Log cfu/g (Oryctolagus cuniculus [22]): 0
Protection (Candida albicans [10]): 0%
Log cfu/g (Oryctolagus cuniculus [23]): 0.35
MIC (Candida albicans [11]): < 0.03 µg/mL
Log cfu/g (Oryctolagus cuniculus [24]): 0.12
Log cfu/g (Rattus norvegicus [25]): 0
Log cfu/g (Rattus norvegicus [26]): 1.22
Protection (Candida albicans [27]): 0%

C[C@@H]1[C@H](O)[C@@H](C)/C=C/C=C/C=C/C=C/C=C/C=C/C=C/[C@H](O[C@@H]2O[C@H](C)[C@@H](O)[C@H](N)[C@@H]2O)C[C@@H]2O[C@](O)(C[C@@H](O)C[C@@H](O)[C@H](O)CC[C@@H](O)C[C@@H](O)CC(=O)O[C@H]1C)C[C@H](O)[C@H]2C(=O)O [AMPHOTERICIN B]
Log cfu/g (Rattus norvegicus [28]): 0.1

OC(Cn1cncn1)(Cn1cncn1)c1ccc(F)cc1F [FLUCONAZOLE]
MIC ([1]; read-out: MIC): 30 µg/mL (≈ 98 µM)
MIC ([2]; read-out: MIC): > 80 µg/mL
Protection (Candida albicans [29]): 100%
Log cfu/g (Oryctolagus cuniculus [22]): 1.44
Log cfu/g (Oryctolagus cuniculus [23]): 1.29

C[C@H]([C@](O)(Cn1cncn1)c1ccc(F)cc1F)S(C)(=O)=O [GENACONAZOLE]
Protection (Candida albicans [30]): 100%
MIC ([1]; read-out: MIC): 8.7 µg/mL (≈ 26.3 µM)
MIC ([2]; read-out: MIC): 25 µg/mL (≈ 75.5 µM)
Protection (Candida albicans [29]): 100%
Protection (Mus musculus [31]): 100%
Protection (Mus musculus [32]): 20%

CCC(C)n1ncn(-c2ccc(N3CCN(c4ccc(OC[C@@H]5CO[C@@](Cn6cncn6)(c6ccc(Cl)cc6Cl)O5)cc4)CC3)cc2)c1=O (stereo partly specified) [ITRACONAZOLE]
Protection (Candida albicans [30]): 0%
MIC ([1]; read-out: MIC): 5.2 µg/mL (≈ 7.37 µM)
MIC ([2]; read-out: MIC): 63 µg/mL (≈ 89.3 µM)
Protection (Candida albicans [29]): 0%

C[C@@H](c1nc(-c2ccc(C#N)cc2)cs1)[C@](O)(Cn1cncn1)c1ccc(F)cc1F [RAVUCONAZOLE]
Protection (Candida albicans [30]): 0%
MIC ([1]; read-out: MIC): 0.3 µg/mL (≈ 0.686 µM)
MIC ([2]; read-out: MIC): 0.8 µg/mL (≈ 1.83 µM)
Protection (Candida albicans [29]): 50%
Protection (Mus musculus [31]): 20%
Protection (Mus musculus [32]): 0%

C[C@@H](c1ncncc1F)[C@](O)(Cn1cncn1)c1ccc(F)cc1F [VORICONAZOLE]
Protection (Candida albicans [30]): 0%
Protection (Mus musculus [33]): 0%
MIC ([1]; read-out: MIC): 0.6 µg/mL (≈ 1.72 µM)
MIC ([2]; read-out: MIC): 0.5 µg/mL (≈ 1.43 µM)
Protection (Candida albicans [29]): 0%
Protection (Mus musculus [34]): 20%
